Screens as filed in PubChem BioAssay.
Sampled rows, rich in hits. Any-hit rate of the full collection: about 7.4%.
M1 agonist: M1 muscarinic receptor agonism; CHO-M1 cells, Fluo-4 calcium fluorescence, agonist mode; stronger effect = higher value; actives 3% (n = 64,000); B-score at 10 µM;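 active = fluorescence rise, raw or as B-score row- and column-corrected plate score, outside the 99.7% band of its plate's samples, either direction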
M1 antagonist: antagonists of rat M1 muscarinic receptor; P08482; B-score at 10 µM; CHO-M1 cells, Fluo-4 calcium, ACh EC80 antagonist mode; stronger effect = lower value; actives 3.4% (n = 64,000);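 active = calcium fluorescence response, raw or row-and-column corrected B-score, differing from the plate sample mean either way at a set confidence level, mostly lower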
Jurkat viability: cytotoxic compounds reducing Jurkat cell viability; Jurkat E6.1 viability, ATP luminescence, 48 h; inhibition, % at 4 µM; actives 1.2% (n = 56,000);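 active = inhibition above the mean inhibition of all tested compounds plus 3 SD, cut at about 28% in these data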
S1P3 ag: S1P3 (human) receptor agonism | Q99500 | S1P3 NFAT-BLA reporter cells, FRET ratio; relative to 1 µM S1P, basal subtracted | activation, % at 4.5 µM | actives 0.1% (n = 60,000);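 active = activation above the screen-wide mean plus 3 SD, cut at about 4.5% in these data, passing the limit was not always enough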
Target sequence (Q99500 whole entry, looked up): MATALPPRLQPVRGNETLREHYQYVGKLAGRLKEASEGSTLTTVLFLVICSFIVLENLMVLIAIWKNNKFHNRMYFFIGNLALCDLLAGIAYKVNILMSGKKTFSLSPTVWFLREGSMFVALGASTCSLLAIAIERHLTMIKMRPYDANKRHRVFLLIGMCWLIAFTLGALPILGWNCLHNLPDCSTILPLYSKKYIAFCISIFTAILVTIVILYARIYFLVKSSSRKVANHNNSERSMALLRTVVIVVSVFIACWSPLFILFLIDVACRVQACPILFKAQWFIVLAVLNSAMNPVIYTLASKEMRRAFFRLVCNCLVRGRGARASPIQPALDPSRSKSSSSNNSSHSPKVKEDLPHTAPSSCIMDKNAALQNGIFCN
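material = human S1P3 NFAT-BLA reporter CHO cells | schedule = 4 h compound at 37 °C, 2 h substrate at RT | measured by = fluorescent BLA substrate, ex 405 nm, em 460/535 nm ratio | controls = 1 µM S1P reference | replication = primary once, confirmation triplicate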
JNK3 blocker: blocks human JNK3 kinase activity | inhibition, % at 8 µM | P53779 | purified JNK3 kinase activity, HTS | AID 746 | actives 0.61% (n = 60,000); in the data active = inhibition above about 17%;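 note: 0% = DMSO and 100% = reference inhibitor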
S1P1 ag-PAM: activates or potentiates agonism at human S1P1 receptor; activation, % at 9.5 µM; S1P1 CRE-bla cells, forskolin, beta-lactamase FRET, potentiator mode; S1P1 agonist co-added at EC20, 2 nM; 100% = saturating reference agonist, 0% = basal; AID 449; P21453; actives 0.57% (n = 56,000);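 active = activation above a cutoff set at the mean activation of all tested compounds plus 3 SD, cut at about 54% in these data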;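 note: forskolin at 4 µM as EC80 and the EC20 agonist is SEW2871; 100% = SEW2871 at its EC100 plus forskolin at EC80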
M1 agonist conf: confirmation of rat M1 muscarinic receptor agonists. shares compounds with M1 agonist. CHO-M1 cells, Fluo-4 calcium fluorescence, agonist mode; actives lie on both sides. fluorescence change (max-min) at 10 µM. actives 19% (n = 1,700). AID 1488;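 active = fluorescence change differs from the solvent-only DMSO control mean at a set confidence level in both duplicate runs; inconclusive = differs from solvent-only control mean in just one of two runs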;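 note: an EC20 dose of acetylcholine follows compound addition during the same imaging run; raw fluorescence intensity difference in instrument units with no normalization to controls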
M4 agonist ctr: activates rat M4 receptor in counter-screen for M1 agonists; shares compounds with M1 agonist; CHO M4/Gqi5 cells, Fluo-4 calcium fluorescence, agonist mode; actives lie on both sides; fluorescence change (max-min) at 10 µM; actives 9% (n = 1,700); AID 1741;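 active = fluorescence change differing from the plate's solvent-only control wells at 99.7% confidence in both duplicates, whether higher or lower; inconclusive = differs from solvent controls in only one of two duplicates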
Starred values were filed as active, the others as inactive.

Results for CN(C)S(=O)(=O)c1cccc(C(=O)OCC(=O)Nc2sccc2C(N)=O)c1 ?
M1 agonist: 8.8*; M1 antagonist: -3.3*; Jurkat viability: 3; S1P3 ag: -1; JNK3 blocker: 4; S1P1 ag-PAM: 25; M1 agonist conf: inconclusive; M4 agonist ctr: -69*

How did Cc1cc(NC(=O)Cn2cc(C(F)(F)F)cc(Cl)c2=O)no1 do in these assays?
M1 agonist: 0.13; M1 antagonist: -1.1; Jurkat viability: -8; S1P3 ag: 0; JNK3 blocker: -3; S1P1 ag-PAM: -8

Results for CCCCCn1c(SCCc2ccccc2)nc2c1c(=O)[nH]c(=O)n2C ?
M1 agonist: 0.35; M1 antagonist: 0.22; Jurkat viability: 10; S1P3 ag: -1; JNK3 blocker: 3; S1P1 ag-PAM: 3

Results for CCOC(=O)COn1c(=O)c(=O)n(O)c2ccccc21 ?
M1 agonist: 0.4; M1 antagonist: -0.72; Jurkat viability: -2; S1P3 ag: -1; JNK3 blocker: -7

What do the screens show for `CSC1=NCCN1C(=O)c1ccco1`?
M1 agonist: 0.48; M1 antagonist: 0.14; Jurkat viability: -1; S1P3 ag: 0; JNK3 blocker: -1; S1P1 ag-PAM: -5

Results for CCn1cnc2scc(-c3ccccc3)c2c1=O ?
M1 agonist: -1.2; M1 antagonist: 10*; Jurkat viability: 4; S1P3 ag: 0; JNK3 blocker: -6; S1P1 ag-PAM: -27

How did Cc1ccc(C2C(C#N)=C(N)Oc3c2sc2ccccc32)o1 (stereo not drawn) do in these assays?
M1 agonist: 109*; M1 antagonist: -0.052; Jurkat viability: -5; S1P3 ag: -2; JNK3 blocker: 5; S1P1 ag-PAM: -43; M1 agonist conf: 165*; M4 agonist ctr: 53

Results for O=C(Nc1cccc(-c2cn3cccnc3n2)c1)c1ccc2c(c1)OCO2 ?
M1 agonist: 3*; M1 antagonist: 0.72; M1 agonist conf: inconclusive; M4 agonist ctr: inconclusive

Results for O=C(COC(=O)c1c2c(nc3ccccc13)CCCC2)Nc1ccc2c(c1)OCO2 ?
M1 agonist: 13*; M1 antagonist: -2*; M1 agonist conf: inconclusive; M4 agonist ctr: -16

Results for Cc1ccc(Cl)cc1N1CCN(C(=O)C2CCN(c3nnc(-n4cccc4)s3)CC2)CC1 ?
M1 agonist: -0.64; M1 antagonist: -0.013; Jurkat viability: 41*; S1P3 ag: -2; JNK3 blocker: 2; S1P1 ag-PAM: 87*

How did CCn1c(COc2cccc(OC)c2)nnc1SCC(=O)Nc1cccc(OC)c1 do in these assays?
M1 agonist: 3*; M1 antagonist: -0.91; Jurkat viability: 0; S1P3 ag: 0; JNK3 blocker: -2; S1P1 ag-PAM: 3; M1 agonist conf: -22; M4 agonist ctr: -33

How did Cc1c(Nc2nc3ccccc3nc2N2CCN(c3ccccc3)CC2)c(=O)n(-c2ccccc2)n1C do in these assays?
M1 agonist: 3.6*; M1 antagonist: -0.61; Jurkat viability: -4; S1P3 ag: -1; JNK3 blocker: 5; M1 agonist conf: -7.7; M4 agonist ctr: -11

What do the screens show for `O=c1cc(CSc2nnc(-c3cccs3)n2Cc2ccccc2)nc2sc3ccccc3n12`?
M1 agonist: 4.2*; M1 antagonist: -0.36; Jurkat viability: 71*; S1P3 ag: 0; JNK3 blocker: 4; S1P1 ag-PAM: 18; M1 agonist conf: 4.4; M4 agonist ctr: -14

Results for CCC(=O)n1nc(NCc2ccccc2OC)nc1NCc1ccccc1OC ?
M1 agonist: 0.7; M1 antagonist: -1.2; Jurkat viability: -5; S1P3 ag: -1; JNK3 blocker: 6

How did Cc1n[nH]c(C)c1S(=O)(=O)N1CCN(C2CCCCC2)CC1 do in these assays?
M1 agonist: -1.1; M1 antagonist: -0.63

Results for CCC(C)C(=O)Nc1cc(C(=O)OC)cc(C(=O)OC)c1 (stereo not drawn) ?
M1 agonist: -0.36; M1 antagonist: -0.083; Jurkat viability: 0; S1P3 ag: 0; JNK3 blocker: -2; S1P1 ag-PAM: 2

What do the screens show for `CCC(=O)N(CC)c1nc(-c2ccc(OC)cc2)cs1`?
M1 agonist: 46*; M1 antagonist: 0.68; Jurkat viability: 3; S1P3 ag: -1; JNK3 blocker: -11; S1P1 ag-PAM: 11; M1 agonist conf: inconclusive; M4 agonist ctr: -75*

Results for O=C(Nc1ccc2c(c1)OCO2)C1Cc2ccccc2CN1S(=O)(=O)c1cccs1 (stereo not drawn) ?
M1 agonist: 5.5*; M1 antagonist: -1.2; Jurkat viability: -6; S1P3 ag: 0; JNK3 blocker: -4; S1P1 ag-PAM: -2; M1 agonist conf: -0.26; M4 agonist ctr: -21

How did CCn1c(C2CC(=O)N(c3ccc(C)c(C)c3)C2)nc2ccccc21 (stereo not drawn) do in these assays?
M1 agonist: 0.81; M1 antagonist: -0.35; Jurkat viability: -2; S1P3 ag: -1; JNK3 blocker: 1; S1P1 ag-PAM: 12

Results for COCCCN1C(=O)C(=O)/C(=C(/O)c2ccccc2)C1c1ccc(N(C)C)cc1 (stereo not drawn) ?
M1 agonist: -0.013; M1 antagonist: -0.063; Jurkat viability: -1; S1P3 ag: 0; JNK3 blocker: 8; S1P1 ag-PAM: -33

How did COc1ccc(C2(O)CCN(C(=O)Cc3cccnc3)CC2)cc1 do in these assays?
M1 agonist: 0.13; M1 antagonist: 0.16

Results for Cc1cc(C)n(-c2ncnc3sc(C)c(C)c23)n1 ?
M1 agonist: 5*; M1 antagonist: 1.8; S1P3 ag: 0; JNK3 blocker: -6; S1P1 ag-PAM: 6; M1 agonist conf: -13; M4 agonist ctr: -41

How did O=c1c(C=NCCCn2ccnc2)c(-c2ccccc2)[nH]n1-c1nc2ccccc2s1 do in these assays?
M1 agonist: 5.2*; M1 antagonist: -1.1; S1P3 ag: 0; JNK3 blocker: 15; S1P1 ag-PAM: 3; M1 agonist conf: -4.6; M4 agonist ctr: -18
